Experimental data taken from article PMC8244166 (Neuron, 2020).
Where “and” joins values, the source holds several entries; their conditions need not be identical. Equal entries are not always repeated.

How the values were obtained:
Glu864Trp channel = assay: Single channel recordings, point mutant; type: cell-based, human; details: +80 mV
hTRPA1 [1] = target: T1, hTRPA1 (Homo sapiens, UniProt O75762); assay: Whole-cell voltage-clamp recordings of TRPA1-expressing HEK293-F cells; type: cell-based; details: for current of second application compared to the first: whole-cell, n = 3
TRPA1 channel = assay: Inside-out single channel / macropatch recordings; type: cell-based, human; details: for y (single channel conductance) / Px/PNa (ion selectivity against Na+): 1 μM GNE551, 10 μM AITC; for Erev (reversal potential) / opening frequency / single channel open probability (Po): 1 μM GNE551 (n = 5); for Erev (reversal potential): 10 μM AITC (n = 4); for channel desensitization: nominally Ca2+-free solutions, AITC 10 μM, GNE551 1 μM; for opening frequency / single channel open probability (Po) / open state dwell time: inside-out; for opening frequency / single channel open probability (Po): +80 mV, 100 nM WaTx (n = 8); for open state dwell time: agonist-activated channels
[2] = Glutathione reactivity assay; type: physicochemical; details: 10 μM compound, 1 mM glutathione, pH7.4, 37°C, 30 minutes
Procedure, shortened: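 The test compound (10 μM) is incubated with or without 1 mM glutathione in 50 mM potassium phosphate, pH7.4, at 37°C for 30 minutes, and the reaction is stopped on ice. Samples run by UHPLC-MS on a C18 column at 40 °C and 0.4 mL/min, with a 0.1% formic acid water/acetonitrile gradient of 5–50% B over 15 minutes, then a 95% B wash.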

Gln940Val TRPA1 = assay: Whole-cell patch clamp, point mutant; type: cell-based, human; details: GNE551 1.5 μM, AITC positive control, n = 4
Procedure, shortened: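 HEK293-F cells are recorded whole-cell one day after transient transfection. From a 0 mV holding potential, the protocol is 10 msec at −80 mV, a 200 msec ramp to +80 mV, then 10 msec at +80 mV, applied once per second. Nominally Ca2+-free solutions are used: bath NaCl/HEPES with 0.1 mM EGTA, pH 7.4; pipette CsF with 10 mM EGTA, pH 7.2. Compounds are delivered by fast solution exchange.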

TRPA1 Glu864Trp mutant = assay: Ca2+ assay, point mutant; type: cell-based, human; details: high background Ca2+ signals
Procedure, shortened: (§1)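 HEK293-F cells are transiently transfected with the TRPA1 construct one day before imaging. Cells are loaded with a calcium-sensitive dye for 1 h at 37 °C. Compound is added and fluorescence (Ca2+ RFU) is recorded on a kinetic fluorescence imager. EC50 comes from nonlinear regression constrained to EC50 > 0, Bottom = 0 and Hill slope between 1 and 3.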

[3] = system: rat hind paw nocifensive behavior; assay: Nocifensive behavior after intraplantar agonist injection; type: in vivo; details: for cumulative nocifensive time: n = 7
Procedure, shortened: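 Male Sprague-Dawley rats aged 8 weeks or older are used; KO versus WT littermates from heterozygote crosses include both sexes. Under light restraint, a unilateral intraplantar injection of 25 μL is given with a 30-gauge needle: reference electrophile 0.1% or test agonist 10 mM. Rats are video-recorded 15 min (reference) or 30 min (test agonist) during the light phase. Licking, flicking and guarding time is scored blind offline, and groups are compared by two-tailed t-test.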

[4] = system: AITC-evoked nocifensive behavior; assay: Inhibition of AITC-evoked nocifensive behavior, PK/PD; type: in vivo, rat; details: 30 mg/kg dosing
[5] = system: GNE551-evoked nocifensive behavior; assay: Inhibition of GNE551-evoked nocifensive behavior, PK/PD; type: in vivo, rat
[6] = Rat pharmacokinetics after oral gavage; type: in vivo
hTRPA1 [7] = target: T1, hTRPA1; assay: Ca2+ influx assay, HEK293-F cells expressing human TRPA1; type: cell-based
human TRPV1 = assay: Ion channel selectivity test; type: cell-based; details: 20 μM
human TRPM8 = assay: Ion channel selectivity test; type: cell-based; details: 20 μM
human TRPC6 = assay: Ion channel selectivity test; type: cell-based; details: 20 μM
[8] = system: human potassium channel hERG1; assay: Ion channel selectivity test; type: cell-based; details: 10 μM
[9] = system: Cav1.2 (L-dihydropyridine site); assay: CEREP panel binding inhibition
NK1 receptor [10] = assay: CEREP panel binding inhibition; details: 10 μM
NK1 receptor [11] = assay: NK1 receptor agonist / antagonist assay; type: cell-based; details: up to 30 μM
Cav1.2 = Cav1.2 assay; type: cell-based; details: up to 30 μM
TRPA1 from rhesus monkey = assay: Ca2+ assay, species TRPA1; type: cell-based
Procedure, shortened: as §1

TRPA1 from dog = assay: Ca2+ assay, species TRPA1; type: cell-based
Procedure, shortened: as §1

TRPA1 from guinea pig = assay: Ca2+ assay, species TRPA1; type: cell-based
Procedure, shortened: as §1

TRPA1 from rat = assay: Ca2+ assay, species TRPA1; type: cell-based
Procedure, shortened: as §1

chicken TRPA1 = assay: Ca2+ assay, species TRPA1; type: cell-based; details: concentration as high as 50 μM
Procedure, shortened: as §1

[12] = system: chimera containing S1-S6 domains of chicken TRPA1; assay: Ca2+ assay, human-chicken chimera; type: cell-based
Procedure, shortened: as §1

[13] = system: Gln940Val mutant human channel; assay: Ca2+ assay, point mutant; type: cell-based
Procedure, shortened: as §1

[14] = system: TRPA1 Ser873Val/Thr874Leu; assay: Ca2+ assay, point mutant; type: cell-based, human
Procedure, shortened: as §1

TRPA1 Phe909Ala = assay: Ca2+ assay, point mutant; type: cell-based, human
Procedure, shortened: as §1

TRPA1 Tyr840 to Phe = assay: Ca2+ assay, point mutant; type: cell-based, human; details: versus wild type
Procedure, shortened: as §1

[15] = system: TRPA1 Tyr840 to Trp, His, Leu, or Ala; assay: Ca2+ assay, point mutants; type: cell-based, human
Procedure, shortened: as §1

[16] = system: TRPA1 Gln940 to Asn, Val or Ala; assay: Ca2+ assay, point mutants; type: cell-based, human
Procedure, shortened: as §1

[17] = system: TRPA1 Ser887 to Trp or Met; assay: Ca2+ assay, point mutants; type: cell-based, human
Procedure, shortened: as §1

[18] = system: rat dorsal root ganglion neurons; assay: Ca2+ influx in dorsal root ganglion neurons; type: cell-based; details: WT versus TRPA1 KO rats
hTRPA1 [19] = target: T1, hTRPA1
cryo-EM structure = target: the molecule itself; assay: cryo-EM structure

T1 sequence (O75762 whole entry): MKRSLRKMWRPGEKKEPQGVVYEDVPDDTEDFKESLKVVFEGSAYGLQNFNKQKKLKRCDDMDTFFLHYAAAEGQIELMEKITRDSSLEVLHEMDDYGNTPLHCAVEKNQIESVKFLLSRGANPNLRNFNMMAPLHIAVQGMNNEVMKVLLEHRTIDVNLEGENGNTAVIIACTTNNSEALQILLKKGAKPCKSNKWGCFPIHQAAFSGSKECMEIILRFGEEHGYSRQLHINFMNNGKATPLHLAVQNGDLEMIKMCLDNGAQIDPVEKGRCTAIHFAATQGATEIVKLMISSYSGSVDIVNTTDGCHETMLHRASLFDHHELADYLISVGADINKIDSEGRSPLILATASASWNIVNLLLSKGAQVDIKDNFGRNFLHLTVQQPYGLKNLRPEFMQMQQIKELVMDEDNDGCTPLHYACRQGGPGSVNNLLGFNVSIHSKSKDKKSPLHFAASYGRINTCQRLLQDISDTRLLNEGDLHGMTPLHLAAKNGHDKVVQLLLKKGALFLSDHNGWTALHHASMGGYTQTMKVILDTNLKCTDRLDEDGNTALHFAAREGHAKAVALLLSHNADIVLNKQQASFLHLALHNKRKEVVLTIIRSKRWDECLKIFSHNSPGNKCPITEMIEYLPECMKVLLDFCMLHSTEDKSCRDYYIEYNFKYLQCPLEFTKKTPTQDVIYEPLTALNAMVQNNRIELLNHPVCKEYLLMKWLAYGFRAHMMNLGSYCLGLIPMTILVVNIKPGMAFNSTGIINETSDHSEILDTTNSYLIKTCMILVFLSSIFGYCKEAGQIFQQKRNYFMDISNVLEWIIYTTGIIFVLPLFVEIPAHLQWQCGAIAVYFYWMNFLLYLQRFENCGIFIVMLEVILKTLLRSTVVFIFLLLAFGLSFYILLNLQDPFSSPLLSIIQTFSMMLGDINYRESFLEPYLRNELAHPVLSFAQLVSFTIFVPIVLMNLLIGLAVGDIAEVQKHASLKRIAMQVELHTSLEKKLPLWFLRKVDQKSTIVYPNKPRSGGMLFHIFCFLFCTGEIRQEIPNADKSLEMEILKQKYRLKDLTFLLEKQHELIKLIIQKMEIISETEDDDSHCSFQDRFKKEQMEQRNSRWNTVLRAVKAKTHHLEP

CCC(=N\O)/C(C)=C/c1ccc(F)cc1 [A-967079, reference compound]
block of high basal activity (Glu864Trp channel; A-967079 1 μM): blocked

C=CCN=C=S [AITC, allyl isothiocyanate, reference compound]
current of second application compared to the first (hTRPA1 [1]; −80 mV): 19.4 ± 4.3% | y (single channel conductance) (TRPA1 channel; cation Ca2+): 30.9 ± 6.2 pS | Erev (reversal potential) (TRPA1 channel; cation Mg2+): −19.1 ± 1.5 mV | y (single channel conductance) (TRPA1 channel; cation Mg2+): 30.1 ± 6.8 pS | y (single channel conductance) (TRPA1 channel; cation Na+): 134.9 ± 11.6 pS | channel desensitization (TRPA1 channel): desensitized within seconds | glutathione adduct formation [2]: formed a glutathione adduct | activation of mutant channel (Gln940Val TRPA1): robust response | response of mutant to agonist stimulation (TRPA1 Glu864Trp mutant): almost lost responses | nocifensive response ([3]; after 10 min, AITC 0.1%, 25 μl): completely disappeared | cumulative nocifensive time ([3]; first 5 min period, AITC 0.1%, 25 μl, WT rats): 102 ± 19 s | nocifensive behavior ([3]; intraplantar AITC 0.1%, 25 μl, WT and TRPA1 KO rats): elicited nocifensive behavior in wild type (WT) but not in knock out (KO) rats | cumulative nocifensive time ([3]; second 5 min period, AITC 0.1%, 25 μl, WT rats): 57.7 ± 11.1 s

Cn1cnc2ncn(Cc3nc(CCc4ccc(Cl)cc4)no3)c(=O)c21 [AMG0902]
block of AITC-induced response [4]: 86% | block of GNE551-induced response ([5]; 30 mg/kg): 38% | latency to GNE551-induced nocifensive behavior ([5]; increasing oral doses of antagonist): lengthened the latency | Tmax (time point of maximal plasma concentration) [6]: 1 h

COc1ccc(OC)c(NC(=O)c2nnn(Cc3ccc(Br)cc3F)c2N)c1 [GNE551, 5-amino-1-(4-bromo-2-fluorobenzyl)-N-(2,5-dimethoxyphenyl)-1H-1,2,3-triazole-4-carboxamide]
EC50 (hTRPA1 [7]): 254 nM | efficacy compared to AITC (hTRPA1 [7]; Ca2+ influx, human TRPA1): equally efficacious | EC50 (hTRPA1 [1]): 141 nM | current of second application compared to the first (hTRPA1 [1]; +80 mV): 93.5 ± 0.5% | current of second application compared to the first (hTRPA1 [1]; −80 mV): 89.0 ± 6.3% | Erev (reversal potential) (TRPA1 channel; cation Ca2+): −25.6 ± 1.1 mV | Px/PNa (ion selectivity against Na+) (TRPA1 channel; cation Ca2+): 15.7 ± 1.1 | y (single channel conductance) (TRPA1 channel; cation Ca2+): 21.6 ± 2.8 pS | Erev (reversal potential) (TRPA1 channel; cation Mg2+): −13.2± 2.7 mV | Px/PNa (ion selectivity against Na+) (TRPA1 channel; cation Mg2+): 7.2 ± 1.3 | y (single channel conductance) (TRPA1 channel; cation Na+): 101.4 ± 6.8 pS | opening frequency (TRPA1 channel): 4.6 ± 0.6 Hz | single channel open probability (Po) (TRPA1 channel): 0.41 ± 0.07 and 0.41 | open state dwell time (TRPA1 channel): 20.9 milliseconds | channel desensitization (TRPA1 channel): did not result in desensitization | glutathione adduct formation [2]: did not form an adduct | activation or block of channel (human TRPV1): did not activate or block | activation or block of channel (human TRPM8): did not activate or block | activation or block of channel (human TRPC6): did not activate or block | inhibition of channel [8]: did not inhibit | inhibition at 10 µM [9]: > 75% | binding inhibition (NK1 receptor [10]): > 75% | agonistic or antagonistic effect on NK1 receptor (NK1 receptor [11]): did not translate to significant agonistic or antagonistic effect | inhibition of Cav1.2 (Cav1.2): did not translate to | channel activation (TRPA1 from rhesus monkey): activated | channel activation (TRPA1 from dog): activated | channel activation (TRPA1 from guinea pig): activated | channel activation (TRPA1 from rat): activated | channel activation (chicken TRPA1): no effect | response of chimera [12]: lost response | effect of mutation on GNE551 activation [13]: nearly abolished | activation of mutant channel (Gln940Val TRPA1): failed to activate | effect of mutation on GNE551 activation [14]: not affected | effect of mutation on GNE551 activation (TRPA1 Phe909Ala): not affected | reduction of potency by mutation (TRPA1 Tyr840 to Phe): six-fold | effect of mutation on sensitivity to GNE551 [15]: completely abolished | effect of mutation on sensitivity to GNE551 [16]: completely abolished | effect of mutation on activation [17]: loss of activation | response of mutant to agonist stimulation (TRPA1 Glu864Trp mutant): almost lost responses | open probability (Po) (Glu864Trp channel; GNE551 1 μM, n = 4, basal Po 0.56 ± 0.05): 0.80 ± 0.08 | specificity of activation in DRG neurons [18]: solely activated TRPA1 channels | latency to nocifensive response ([3]; GNE551 10 mM, 25 μl, WT rats): reduced | residual response in TRPA1 KO rats ([3]; GNE551 10 mM, possibly vehicle effect): 13% | nocifensive behaviors ([3]; first 5 min after injection of GNE551): virtually no paw flicking, licking, or guarding | nocifensive response ([3]; intraplantar GNE551 1, 3, and 10 mM, 25 μl, WT rats): dose-dependent manner | time to plateau of nocifensive behaviors after injection ([3]; intraplantar GNE551, 30-min observation): 15 to 20 min

WaTx: cell-penetrating peptide toxin that activates TRPA1 (ASPQQAKYCYEQCNVNKVPFDQCYQMCSPLERS) [reference compound]
opening frequency (TRPA1 channel): 1.7 ± 0.5 Hz | single channel open probability (Po) (TRPA1 channel): 0.045 ± 0.012 | open state dwell time (TRPA1 channel): 2.2 milliseconds

cell-penetrating peptide toxin WaTx (from UniProt C0HLG4 36-68)
open state dwell time of WaTx-activated channels, inside-out patches (hTRPA1 [19]): 2.2 milliseconds

B1: human TRPA1 [Ser448-Thr1078], truncated and non-functional construct for structural studies (domain or fragment)
chain: GSGGSGGSGGSGGSPLHFAASYGRINTCQRLLQDISDTRLLNEGDLHGMTPLHLAAKNGHDKVVQLLLKKGALFLSDHNGWTALHHASMGGYTQTMKVILDTNLKCTDRLDEDGNTALHFAAREGHAKAVALLLSHNADIVLNKQQASFLHLALHNKRKEVVLTIIRSKRWDECLKIFSHNSPGNKCPITEMIEYLPECMKVLLDFCMLHSTEDKSCRDYYIEYNFKYLQCPLEFTKKTPTQDVIYEPLTALNAMVQNNRIELLNHPVCKEYLLMKWLAYGFRAHMMNLGSYCLGLIPMTILVVNIKPGMAFNSTGIINETSDHSEILDTTNSYLIKTCMILVFLSSIFGYCKEAGQIFQQKRNYFMDISNVLEWIIYTTGIIFVLPLFVEIPAHLQWQCGAIAVYFYWMNFLLYLQRFENCGIFIVMLEVILKTLLRSTVVFIFLLLAFGLSFYILLNLQDPFSSPLLSIIQTFSMMLGDINYRESFLEPYLRNELAHPVLSFAQLVSFTIFVPIVLMNLLIGLAVGDIADVQKHASLKRIAMQVELHTSLEKKLPLWFLRKVDQKSTIVYPNKPRSGGMLFHIFCFLFCTGEIRQEIPNADKSLEMEILKQKYRLKDLTFLLEKQHELIKLIIQKMEIISET
binding result (cryo-EM structure): binds
